# Source: PubChem
# A selection: hits, their analogues and other compounds. The true share with any hit is near 3.7%.
# MPTP block = blocks calcium-induced mitochondrial swelling. isolated mouse mitochondria, Ca2+ swelling absorbance, 30 min. inhibition, % at 10 µM. 360,000 tested, 1.4% active. AID 602449;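 active = inhibition of 50% or more, scaled per plate between neutral and stimulator controls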;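 note: 0% = DMSO wells given calcium and 100% = 1 mM EGTA wells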
# proCasp3 act = activators of human procaspase-3; P42574; recombinant procaspase-3 D3A, Ac-DEVD-pNA absorbance 405 nm; activation, % at 8.5 µM; 330,000 tested, 0.11% active; AID 463141;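 active = activation above the mean of all tested compounds plus 3 SD, cut at about 21% in these data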;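 note: 0% = DMSO alone and 100% = DMSO wells spiked with extra 5 µM PC-3 D3A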
#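 Assay system – Procaspase-3 D3A mutant · Benchmarks – DMSO low control, extra-enzyme high control · Technique – 405 nm absorbance of p-nitroaniline, reads at 0 and 120 min · Doses – 8.5 µM nominal · Measure – % activation between DMSO and enzyme-spiked controls · Also added – Ac-DEVD-pNA chromogenic peptide substrate · Schedule – 1 h compound preincubation, 2 h substrate hydrolysis at 25 °C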
# GRIN3A LBD mod = modulates the human NR3A ligand-binding domain; NR3A LBD differential scanning fluorimetry, Tm shift; 0% = protein alone, 100% = glycine-bound protein; Tm shift relative to glycine control, % at 25 µM; 340,000 tested, 2.5% active;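 active = melting temperature shift of at least 10% of the positive control shift, at one fixed dose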
# aDG glyco up = increases alpha dystroglycan glycosylation. activation, % at 10 µM. 360,000 tested, 0.22% active. Pro5-aDG cells, alpha-DG glycosylation AlphaScreen (IIH6); 0% Pro5, 100% B10-LARGE cell signal;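 active = activation of at least 8% versus controls, or a plate z-score of at least 8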;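 note: Pro5 are CHO cells carrying HIG-tagged alpha-DG that lacks glycosylation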
# procasp7 counter = counter-screen for procaspase-3 activators: activators of human procaspase-7 | recombinant procaspase-7, Ac-DEVD-pNA absorbance 405 nm; D23A/D198A/D206A triple mutant, cannot self-cleave; scale: DMSO 0, 5 µM enzyme 100 | activation, % at 8.5 µM | 330,000 tested, 0.093% active;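 active = percent activation above the screen-wide mean plus 3 SD, cut at about 25% in these data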
# Target sequence (P55210 whole entry D23A/D198A/D206A): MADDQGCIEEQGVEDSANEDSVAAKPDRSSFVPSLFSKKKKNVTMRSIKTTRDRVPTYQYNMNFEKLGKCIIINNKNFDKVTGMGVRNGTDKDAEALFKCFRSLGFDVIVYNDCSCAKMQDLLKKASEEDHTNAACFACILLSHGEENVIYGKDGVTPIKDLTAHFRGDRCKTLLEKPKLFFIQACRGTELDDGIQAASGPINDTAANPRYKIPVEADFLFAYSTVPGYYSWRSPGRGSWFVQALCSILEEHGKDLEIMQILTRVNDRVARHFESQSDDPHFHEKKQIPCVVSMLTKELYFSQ
#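 buffer or medium = Zinc-free HEPES/NaCl buffer, pH 7.4 | material = Procaspase-7 triple mutant (PC-7 D3A) | input = 2 µM procaspase-7 mutant as dispensed | signal = Epi-absorbance of released pNA at 405 nm, two timepoints | timing = 1 h preincubation, 2 h reaction | replicates = singlicate compound testing | evaluation = % activation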
# MPTP counter = membrane potential counter-screen of mitochondrial pore inhibitors. shares compounds with MPTP block. isolated mitochondria, Rhodamine 123 fluorescence. inhibition, % at 10 µM. 5,000 tested, 78% active. AID 624504; in the data active = inhibition above about 22%;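 note: 0% = DMSO vehicle and 100% = positive control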
# MPTP swell DR = MPTP inhibition, dose response swelling confirmation; shares compounds with MPTP block; isolated mitochondria swelling, absorbance; IC50, µM; 780 tested, 58% active; in the data active = IC50 below about 20 µM
# MPTP cs DR = counter-screen for mitochondrial permeability transition pore inhibitors, dose response; shares compounds with MPTP block; isolated mitochondria counterscreen, fluorescence read-out; IC50, µM; 780 tested, 49% active; AID 651564; in the data active = IC50 below about 80 µM
# Starred values were filed as active, the others as inactive; i = inactive; nt = not tested or not shown.
SMILES,MPTP block,proCasp3 act,GRIN3A LBD mod,aDG glyco up,procasp7 counter,MPTP counter,others
Cc1cc(NC(=O)CCSc2ccccc2)ccc1Br,97*,3,9,0,9,84*,
CN(c1ccc(F)cc1)S(=O)(=O)c1ccc(Cl)c(C(=O)NCC2(N3CCOCC3)CCCCC2)c1,-2,nt,0,0,nt,nt,
CCCc1ccc(C2C3=C(CC(C)(C)CC3=O)NC3=C2C(=O)c2ccccc23)cc1 (configuration not stated),81*,-7,0,0,12,52*,
CCc1nc2c(OCc3cc(Cl)cc(Cl)c3)cccn2c1N(C)C(=O)c1ccc(C)cc1,0,nt,nt,0,nt,nt,
COc1ccccc1Nc1nc(-c2c(C)nc3ncccn23)cs1,71*,nt,-2,1,nt,50*,
COc1ccccc1CNc1nc(NCc2ccccc2F)c2sccc2n1,101*,nt,nt,2,nt,104*,
COc1cc(N(C)C)ccc1C=c1c2ccccc2n2c1cc(-c1ccccc1)[n+]2C,56*,nt,-25,-1,nt,77*,
N#C/C(=C/c1ccc(Sc2nc3ccccc3[nH]2)o1)c1cccc(Br)c1,84*,-5,2,1,-4,98*,
COc1ccc2c(c1)N(C[C@H](C)CN(C)C)c1ccccc1S2,67*,nt,3,0,nt,-16,MPTP swell DR=8.8*;MPTP cs DR=>80
Cc1ccc(NC(=O)C(C)c2ccc([N+](=O)[O-])cc2)cc1Cl (configuration not stated),80*,2,12*,2,-7,87*,
CNC(=O)CC1C(=O)N(c2ccc(Cl)cc2)C(=S)N1NC(=O)c1cccc(F)c1 (configuration not stated),0,-9,0,0,-10,nt,
C(=C\c1nc(N2CCCC2)c2ccccc2n1)/c1ccccc1,90*,-4,-4,1,4,95*,
CCOC1=C2[C@@H](CN(S(=O)(=O)c3ccc(C)cc3)[C@H]2c2ccccc2F)[C@H]2C(=O)NC(=O)[C@H]2C1,0,nt,nt,0,nt,nt,
CC(=O)c1c(C)[nH]c(C(=O)OCC(=O)Nc2sc3c(c2C#N)CCC(C)C3)c1C (configuration not stated),105*,6,-2,0,1,89*,
CC(C)OCC(O)CN1CCC(Cc2ccccc2)CC1 (configuration not stated),-1,-3,1,0,11,nt,
Cc1ccc(Cc2nnc(SCC(=O)Nc3ccccc3Cl)[nH]c2=O)cc1,-1,-3,-4,0,2,nt,
COC(=O)C1CCN(C2CN(Cc3ccc(F)cc3)S(=O)(=O)C2)CC1 (configuration not stated),-1,nt,nt,0,nt,nt,
CCn1c(=O)c2ccccc2n2c(SCC(=O)N3CCCc4ccccc43)nnc12,54*,1,-1,0,7,3,MPTP swell DR=>100;MPTP cs DR=>80
COc1cccc(OCc2cc(C(=O)N3CCC(c4ccncc4)CC3)no2)c1,80*,0,-1,2,5,75*,
CCOC(=O)/C(=N\O)C1=NC(C)(C)Cc2ccccc21,0,1,-21,0,4,nt,
O=C(CSc1nc(-c2ccccc2Cl)ns1)Nc1ccc2c(c1)OCO2,87*,4,6,0,-2,80*,
COC(=O)c1cccc(NC(=S)NCc2ccc(Cl)cc2)c1,94*,-3,0,0,5,107*,
COc1ccc(S(=O)(=O)N2CCCCC2c2cc(C(=O)Nc3ccc(OC)cc3C)no2)cc1 (configuration not stated),0,nt,nt,0,nt,nt,
CNC(=O)c1ccsc1NC(=O)CS(=O)(=O)c1ccccc1,-1,-4,-2,0,7,nt,
Cc1ccc(S(=O)(=O)N2CCN(C(=O)CN3CCN(c4ccc(O)cc4)CC3)CC2)cc1,0,nt,-1,0,nt,nt,
N#C/C(=N\Nc1cccc(C(F)(F)F)c1)C(=O)c1ccsc1,84*,-22,16*,0,-18,57*,
